Experimental findings from ChEMBL document CHEMBL1146073, “A pyridazine series of alpha2/alpha3 subtype selective GABA A agonists for the treatment of anxiety” (J Med Chem, 2006) are described below.

Data set [1] can be described thus: Stability in rat assessed as liver microsomal turnover. The data set is classed as ADME, Microsome. To be noted: liver microsomes, read-out: Stability. In a few lines:
(§1)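 Test compound at 1 µM, with diazepam as control, incubated 0.25 h with pooled liver microsomes at 0.5 mg/mL protein. Compound remaining quantified by LC/MS/MS. Turnover is the mean of three determinations.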
(In general: Microsomes from liver hold many membrane-bound enzymes, among them those of drug oxidation.)

Data set [2] has as its target GABA-A receptor; alpha-2/beta-3/gamma-2 (Homo sapiens) (UniProt P18507+P28472+P47869). In words: Efficacy against recombinant human GABA-Aalpha2 plus beta-3-gamma-2 expressed in L(tk-) cells by whole cell patch clamp method relative to chlordiazepoxide. In kind it is functional, cell-based. In a few lines: (§2)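 Whole-cell patch clamp on αxβ3γ2 receptors stably expressed in L(tk-) cells, measuring the effect on current evoked by an EC20-equivalent of GABA. Reported relative to full agonist chlordiazepoxide (=1.0), or as direct percent modulation of the EC20 control, with inverse agonism given as percent. Mean of at least four independent experiments.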

In data set [3] the target is GABA-A receptor; alpha-1/beta-3/gamma-2 (Homo sapiens) (UniProt P14867+P18507+P28472). In words: Efficacy against recombinant human GABA-Aalpha1 plus beta-3-gamma-2 expressed in L(tk-) cells by whole cell patch clamp method. In kind it is functional, cell-based. In a few lines:
as §2

Data set [4] is described as follows: Half life in rat. In kind it is ADME, organism-based. Conditions: in vivo. In a few lines:
(§3)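 Pharmacokinetics from six animals per species: three dosed iv and three dosed po.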

The target in data set [5] is T1, GABA-A receptor; alpha-5/beta-3/gamma-2 (Homo sapiens, UniProt P18507+P28472+P31644).
T1 sequence (P18507 whole entry): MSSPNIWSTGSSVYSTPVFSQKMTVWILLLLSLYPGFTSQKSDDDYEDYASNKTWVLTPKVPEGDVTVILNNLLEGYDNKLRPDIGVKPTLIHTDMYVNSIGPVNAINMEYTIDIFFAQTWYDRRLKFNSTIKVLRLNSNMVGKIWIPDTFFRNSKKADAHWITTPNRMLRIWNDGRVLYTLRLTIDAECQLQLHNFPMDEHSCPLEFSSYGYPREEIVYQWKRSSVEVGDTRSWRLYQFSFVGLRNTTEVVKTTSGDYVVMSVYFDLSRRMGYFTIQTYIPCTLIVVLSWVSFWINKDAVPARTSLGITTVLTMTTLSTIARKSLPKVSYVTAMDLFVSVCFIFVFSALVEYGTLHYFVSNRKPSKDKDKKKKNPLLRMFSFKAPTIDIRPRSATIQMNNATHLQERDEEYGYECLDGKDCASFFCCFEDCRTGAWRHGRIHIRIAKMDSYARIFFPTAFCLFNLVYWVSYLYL
T1 sequence (P28472 whole entry): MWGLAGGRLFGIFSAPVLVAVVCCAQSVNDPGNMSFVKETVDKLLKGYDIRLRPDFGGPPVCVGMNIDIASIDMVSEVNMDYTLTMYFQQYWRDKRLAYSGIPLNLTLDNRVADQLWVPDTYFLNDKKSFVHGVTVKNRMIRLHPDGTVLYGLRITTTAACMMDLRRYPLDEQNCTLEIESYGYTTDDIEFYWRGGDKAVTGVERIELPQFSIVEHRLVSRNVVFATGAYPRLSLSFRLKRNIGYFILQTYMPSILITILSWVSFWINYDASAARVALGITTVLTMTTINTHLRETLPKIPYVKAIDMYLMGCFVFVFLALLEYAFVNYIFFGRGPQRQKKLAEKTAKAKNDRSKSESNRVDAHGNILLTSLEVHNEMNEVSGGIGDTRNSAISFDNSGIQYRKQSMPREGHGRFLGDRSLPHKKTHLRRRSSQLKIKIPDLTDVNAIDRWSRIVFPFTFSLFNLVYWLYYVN
T1 sequence (P31644 whole entry): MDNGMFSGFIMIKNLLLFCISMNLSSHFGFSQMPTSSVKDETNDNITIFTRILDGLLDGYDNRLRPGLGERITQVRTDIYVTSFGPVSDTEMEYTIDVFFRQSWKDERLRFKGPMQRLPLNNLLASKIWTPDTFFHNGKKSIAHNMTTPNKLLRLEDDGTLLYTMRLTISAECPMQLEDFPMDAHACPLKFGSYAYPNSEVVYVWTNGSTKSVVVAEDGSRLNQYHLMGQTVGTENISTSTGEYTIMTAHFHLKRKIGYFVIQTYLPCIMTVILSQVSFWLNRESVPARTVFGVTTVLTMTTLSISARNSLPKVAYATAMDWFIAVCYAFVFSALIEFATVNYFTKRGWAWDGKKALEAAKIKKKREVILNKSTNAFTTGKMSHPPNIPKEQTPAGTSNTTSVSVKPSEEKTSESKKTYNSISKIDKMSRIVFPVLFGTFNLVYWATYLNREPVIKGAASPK
In words: Displacement of [3H]Ro-151788 from recombinant human GABA-Aalpha5 receptor plus beta3gamma2. In kind it is protein-complex assay. In a few lines: (§4)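 Benzodiazepine-site binding on stably transfected αxβ3γ2 receptors (x = 1, 2, 3 or 5). Inhibition curves run with [3H]Ro15-1788 at roughly twice its Kd. Ki derived by Cheng-Prusoff equation. Mean of three to six determinations.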
A general note: Loss of bound radioactivity is the signal in a displacement assay; it reports binding, not function.

Data set [6] can be described thus: Stability in human assessed as liver microsomal turnover. The data set is classed as ADME, Microsome. Conditions: liver microsomes, read-out: Stability. In a few lines:
as §1

Data set [7] is described as follows: Plasma clearance in rat. The data set is classed as ADME, organism-based. In a few lines:
as §3

Data set [8] deals with T2, GABA-A receptor; alpha-3/beta-3/gamma-2 (Homo sapiens, UniProt P18507+P28472+P34903).
T2 sequence (P18507 whole entry): T1 sequence (P18507 whole entry)
T2 sequence (P28472 whole entry): T1 sequence (P28472 whole entry)
T2 sequence (P34903 whole entry): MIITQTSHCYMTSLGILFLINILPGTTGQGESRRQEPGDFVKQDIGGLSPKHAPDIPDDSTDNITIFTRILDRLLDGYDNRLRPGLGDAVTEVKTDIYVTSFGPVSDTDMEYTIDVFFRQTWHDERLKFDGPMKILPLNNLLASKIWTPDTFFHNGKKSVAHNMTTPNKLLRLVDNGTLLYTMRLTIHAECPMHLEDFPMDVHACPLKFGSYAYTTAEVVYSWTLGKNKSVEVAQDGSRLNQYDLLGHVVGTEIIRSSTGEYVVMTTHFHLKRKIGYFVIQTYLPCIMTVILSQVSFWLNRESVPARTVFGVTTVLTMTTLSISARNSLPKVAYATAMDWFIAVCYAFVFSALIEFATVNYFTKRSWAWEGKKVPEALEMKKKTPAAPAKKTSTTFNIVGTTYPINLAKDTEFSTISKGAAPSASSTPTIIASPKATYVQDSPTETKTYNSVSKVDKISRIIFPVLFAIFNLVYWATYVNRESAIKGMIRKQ
Nature of the data set: Displacement of [3H]Ro-151788 from recombinant human GABA-Aalpha3 receptor plus beta3gamma2. In kind it is protein-complex assay. In a few lines:
as §4

Data set [9] in a line: Stability in dog assessed as liver microsomal turnover. In kind it is ADME, Canis lupus familiaris. To be noted: liver microsomes, read-out: Stability. In a few lines: as §1

Molecules are shown by their SMILES.

Take `Fc1cnc(-c2cc(-c3ccc(F)c(-c4ncc(F)cc4F)c3)cnn2)c(F)c1`: the metabolised in [1] is 3%; in data set [6], 3%; in data set [9], 8%. The Efficacy was 0.12 in data set [2] and -7% in data set [3]. Moreover, in [4], the half-life (in general, the time needed for the level to fall by half in the phase considered) was 53 h. Further, the Ki (in general, the equilibrium dissociation constant of an inhibitor or competing ligand from its target) in data set [5] worked out at 12.1 nM; in [8] it was 8.5 nM. The clearance (commonly the volume of plasma or blood freed of the substance per unit of time) in [7] was found to be 0.078 L/h/kg.

With `Fc1cnc(-c2cc(-c3cnnc(-c4c(F)cncc4F)c3)ccc2F)c(F)c1`, the metabolised is 5% in data set [1], 3% in [6] and 4% in data set [9]. Further, the Efficacy in data set [2] was 0.28; in [3], -3%. Besides, the half-life in data set [4] was 1.6 h. Moreover, the inhibition constant (Ki) in [5] is 6 nM; in [8], 6.3 nM. For the same compound, the clearance in data set [7] worked out at 3.54 L/h/kg.

Consider `Fc1cnc(-c2cc(-c3cnnc(-c4c(F)cc(F)cc4F)c3)ccc2F)c(F)c1`, for which the metabolised is 4% in data set [1], 7% in data set [6] and 0% in data set [9]. Further, the Efficacy in data set [2] is 0.36; in data set [3], -9%. For the same compound, the inhibition constant (Ki) in data set [5] was 5.1 nM; in [8], 5 nM.

`Fc1cnc(-c2cc(-c3ccc(F)c(-c4ncccc4F)c3)cnn2)c(F)c1`: the metabolised was less than 5% in [1] and 6% in data set [6]. Besides, the Efficacy in [2] is 0.43; in [3], -0.8%. The compound also gave a half-life in data set [4] of 10 h. Moreover, the Ki in data set [5] was 2.8 nM; in data set [8] it was 2 nM. In addition, the clearance in [7] came out at 0.18 L/h/kg.
